Measurements from ChEMBL document CHEMBL1142131, “Effect of anaerobic growth on quinolone lethality with Escherichia coli” (2007).
≈ marks a conversion by molar mass, not a printed value. Calls of active or inactive are those of the source. No cut-off for these calls is given here.

Columns and labels:
Escherichia coli [1] = experiment: Bacteriostatic activity against Escherichia coli DM4100 in aerobic condition; assay type: functional
Procedure, shortened: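 MIC from 10^4 to 10^5 cells/ml in liquid medium with serial twofold quinolone dilutions. Incubated at 37°C with shaking, 2-ml cultures, aerobic.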

Escherichia coli [2] = experiment: Bacteriostatic activity against Escherichia coli DM4100 in anaerobic condition; assay type: functional
Procedure, shortened: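 MIC from 10^4 to 10^5 cells/ml in liquid medium with serial twofold quinolone dilutions. Incubated at 37°C in sealed tubes after 20 min flushing with anaerobic gas (85% N2, 10% H2, 5% CO2).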

Escherichia coli [3] = experiment: Bactericidal activity against Escherichia coli DM4100 in aerobic condition; assay type: functional, organism-based
Procedure, shortened: (§1)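 Mid-log cells grown aerobically at 37°C in liquid medium, split into 2-ml portions and given quinolone for 2 h with shaking in air. Chloramphenicol 20 µg/ml was added 10 min before quinolone for the chloramphenicol arm. Cells were diluted in ice-cold LB and plated on drug-free LB agar overnight at 37°C aerobically. Read-out is CFU relative to CFU at time of quinolone addition.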

Escherichia coli [4] = experiment: Bactericidal activity against Escherichia coli DM4100 in anaerobic condition; assay type: functional, organism-based
Procedure, shortened: (§2)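 Mid-log aerobic cultures at 37°C were split into 2-ml portions in sealed tubes flushed with anaerobic gas (85% N2, 10% H2, 5% CO2). After 20 min, anaerobic quinolone solution was added and incubation continued 2 h under gas flow. Cells were diluted in ice-cold LB, plated aerobically on drug-free LB agar overnight at 37°C. Survival is CFU relative to CFU at drug addition.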

Escherichia coli [5] = experiment: Bactericidal activity against Escherichia coli DM4100 in the presence of chloramphenicol; assay type: functional, organism-based
Procedure, shortened: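 Aerobically growing mid-log cells at 37°C received chloramphenicol to 20 µg/ml 10 min before the quinolone. Treatment ran 2 h. Cells were diluted in ice-cold LB and plated aerobically on drug-free LB agar overnight at 37°C. Survival is CFU relative to CFU at quinolone addition. Replicate experiments were run.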

Escherichia coli [6] = experiment: Bactericidal activity in Escherichia coli KD1373 containing parC resistance mutation in aerobic condition; assay type: functional, organism-based; procedure, shortened: as §1
Escherichia coli [7] = experiment: Bactericidal activity in Escherichia coli KD1373 containing parC resistance mutation in anaerobic condition; assay type: functional, organism-based; procedure, shortened: as §2
Escherichia coli [8] = experiment: Bactericidal activity in Escherichia coli KD1373 containing parC resistance mutation in presence of chloramphenicol; assay type: functional, organism-based; procedure, shortened: as §1
Escherichia coli [9] = experiment: Bactericidal activity in Escherichia coli KD2329 with gyrA-par C resistant mutation; assay type: functional, organism-based; procedure, shortened: as §1
Escherichia coli [10] = experiment: Bactericidal activity against Escherichia coli DM4100 in saline; assay type: functional, organism-based
Escherichia coli [11] = experiment: Chromosome fragmentation in Escherichia coli DM4100 assessed as reduced lysate viscosity at 50 ug/ml after 2 hrs in aerobic condition; assay type: functional, organism-based
Procedure, shortened: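 Exponential aerobic cells were treated 2 h with drug, then gently lysed with lysozyme and nonionic detergents at 20°C for 2–3 min. Lysate twofold dilutions received pancreatic RNase 20 µg/ml, were heated at 80°C for 2 min, chilled on ice and brought to 20°C. Viscosity was measured by capillary viscometry.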

Escherichia coli [12] = experiment: Bactericidal activity in Escherichia coli KD1373 containing parC mutation in anerobic condition; assay type: functional, organism-based; procedure, shortened: as §2
Escherichia coli [13] = experiment: Bactericidal activity in Escherichia coli KD2750 containing gyrA resistant mutation in anerobic condition; assay type: functional, organism-based; procedure, shortened: as §2
Escherichia coli [14] = experiment: Bactericidal activity in Escherichia coli KD2329 containing gyrA-parC mutation; assay type: functional, organism-based; procedure, shortened: as §1

SMILES | MIC (Escherichia coli [1]) [µg/mL] | MIC (Escherichia coli [2]) [µg/mL] | Activity (Escherichia coli [3]) | Activity (Escherichia coli [4]) | Activity (Escherichia coli [5]) | Activity (Escherichia coli [6]) | Activity (Escherichia coli [7]) | Activity (Escherichia coli [8]) | Activity (Escherichia coli [9]) | Activity (Escherichia coli [10]) | Activity (Escherichia coli [11]) | Activity (Escherichia coli [12]) | Activity (Escherichia coli [13]) | Activity (Escherichia coli [14])
CCN1CCN(c2c(F)cc3c(=O)c(C(=O)O)cn(C4CC4)c3c2OC)CC1 | 0.08 (≈ 0.205 µM) | 0.08 (≈ 0.205 µM) | Active | Active | Active | Active | Active | Active | inactive |  |  |  |  | 
O=C(O)c1cn(C2CC2)c2cc(N3CCNCC3)c(F)cc2c1=O |  |  | Active | Active | Active |  |  |  |  | Active |  |  |  | 
CCn1cc(C(=O)O)c(=O)c2ccc(C)nc21 [NALIDIXIC ACID] | 5 (≈ 21.5 µM) | 5 (≈ 21.5 µM) | Active | inactive | inactive |  |  |  |  | inactive | Active |  |  | 
CCn1cc(C(=O)O)c(=O)c2cc(F)c(N3CCNCC3)cc21 [NORFLOXACIN] | 0.075 (≈ 0.235 µM) | 0.075 (≈ 0.235 µM) | Active | Active | inactive |  |  |  |  | Active |  | Active | Active | inactive
